Results published in ChEMBL document CHEMBL1123577, “Synthesis and structure-activity relationships of a series of aminopyridazine derivatives of gamma-aminobutyric acid acting as selective GABA-A antagonists” (J Med Chem, 1987).

Target: GABA-A receptor; anion channel
Test: Inhibition of [3H]GABA binding to Gamma-aminobutyric acid A (GABA-A) receptor of rat brain membranes
Assay type: cell membranes, Membrane
Outline: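 Triton-treated whole-brain membranes from male Wistar rats (180–220 g), labelled with [3H]GABA at 2.9 nM. Compounds were first screened at 100 μM. Those inhibiting binding by more than 50% were run as dose-inhibition curves of four to eight concentrations in triplicate incubations, and IC50 was derived by log-probit analysis.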

Going from `Nc1nc(CCC(=O)O)cs1` to `O=C(O)CCc1c[nH]cn1`, the IC50 rises from 68 µM to 290 µM (4.3-fold). The first is the more potent here.

`N=C(N)NCCC(=O)O` [OMPENACLID] and `N=C(N)NCC(=O)O` [GUANIDINO ACETATE] are within 1.5-fold of each other in IC50: 1.8 µM for the first, 2.1 µM for the second.

Compared with `N=C(N)SCCC(=O)O`, `N/C(S)=N\CC(=O)O` is 1.6-fold lower in IC50: 29 µM for the first, 18 µM for the second.

In the case of `O=C(O)Cc1c[nH]cn1` [IMIDAZOLE ACETIC ACID], the IC50 is reported as 0.9 µM.

Target: not listed separately
Test: Inhibitory activity against sodium-dependent synaptosome uptake was determined
Assay type: functional, tissue-based, Brain

`[N-]=[N+]=Nc1ccc(/C(N)=N/CCCC(=O)O)cc1` gave a Ki of 8 µM.

Target: 4-aminobutyrate aminotransferase, mitochondrial (Homo sapiens, UniProt P80404)
Test: Compound was tested for inhibition of Gamma-amino-N-butyrate transaminase

Sequence of 4-aminobutyrate aminotransferase, mitochondrial (P80404 whole entry): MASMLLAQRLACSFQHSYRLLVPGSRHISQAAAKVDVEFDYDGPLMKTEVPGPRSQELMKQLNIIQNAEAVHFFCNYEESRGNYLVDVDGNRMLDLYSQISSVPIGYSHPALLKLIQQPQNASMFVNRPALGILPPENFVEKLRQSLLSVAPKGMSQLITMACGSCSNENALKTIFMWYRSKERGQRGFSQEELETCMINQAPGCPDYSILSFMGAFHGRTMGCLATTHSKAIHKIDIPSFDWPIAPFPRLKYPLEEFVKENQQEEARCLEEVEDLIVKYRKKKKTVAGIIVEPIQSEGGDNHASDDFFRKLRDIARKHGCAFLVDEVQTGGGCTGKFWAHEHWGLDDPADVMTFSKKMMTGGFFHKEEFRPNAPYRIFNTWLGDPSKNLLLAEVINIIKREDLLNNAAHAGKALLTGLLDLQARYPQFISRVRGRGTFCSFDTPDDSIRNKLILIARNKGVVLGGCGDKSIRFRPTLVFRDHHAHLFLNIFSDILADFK

`O=C(O)CNC(=S)Nc1ccccc1` showed a Ki of 91 µM.

Target: GABA-A receptor; anion channel
Test: Binding affinity, determined by its ability to displace the [3H]GABA from Gamma-aminobutyric acid A (GABA-A) receptor site of rat brain membranes
Set-up: species or system Membrane

`Cc1ccc(-c2cc(C)c(N)[n+](CCCC(=O)O)n2)cc1` and `Cc1cc(-c2ccc(O)cc2)n[n+](CCCC(=O)O)c1N` are within 1.5-fold of each other in Ki: 0.55 µM for the first, 0.43 µM for the second.

First: Nc1ccc(-c2ccc(Cl)cc2Cl)n[n+]1CCCC(=O)O
Second: Nc1ccc(-c2ccccc2Cl)n[n+]1CCCC(=O)O
The Ki of the first is 2.4-fold lower: 0.56 µM for the first, 1.37 µM for the second. The first binds more tightly here.

First: Cc1cc(-c2cccc(Cl)c2)n[n+](CCCC(=O)O)c1N
Second: Cc1cc(-c2ccccc2)n[n+](CCCC(=O)O)c1N [FAMIRAPRINIUM CHLORIDE]
The Ki of the first is 5.1-fold lower: 0.45 µM for the first, 2.3 µM for the second. The first binds more tightly here.

First: Nc1ccc(-c2ccsc2)n[n+]1CCCC(=O)O
Second: Nc1ccc(-c2cccs2)n[n+]1CCCC(=O)O
The Ki of the first is 4.1-fold higher: 2.37 µM for the first, 0.58 µM for the second.

Going from `Oc1onc2c1CCNCC2` to `CC12CC(=O)C3C(CCC4CC(O)CCC43C)C1CC(=N)N2` (configuration not stated), the Ki falls from 50 µM to 0.047 µM (1100-fold).

First: Cc1cc(-c2ccccc2)nn(CCCC(=O)O)c1=O
Second: Cc1cc(-c2ccccc2)n[n+](CCCCC(=O)O)c1N
The Ki of the first is higher: greater than 100 µM for the first, 10 µM for the second.

Going from `Cc1cc(-c2ccc([N+](=O)[O-])cc2)n[n+](CCCC(=O)O)c1N` to `COc1ccc(-c2cc(C)c(N)[n+](CCCC(=O)O)n2)cc1`, the Ki falls from 22.8 µM to 0.31 µM (74-fold). The second binds more tightly here.

`Cc1cc(-c2ccccc2)n[n+](CCC(C)C(=O)O)c1N` (configuration not stated) and `Cc1cc(-c2ccccc2)n[n+](CCC(=O)O)c1N` are the same in Ki: 7 µM for the first, 7 µM for the second.

Going from `Nc1ccc(C2CCCCC2)n[n+]1CCCC(=O)O` to `Nc1ccc(Cl)n[n+]1CCCC(=O)O`, the Ki rises from 3.74 µM to 91.2 µM (24-fold). The first binds more tightly here.

First: CCOC(=O)CCC[n+]1nc(-c2ccccc2)cc(C)c1N
Second: Cc1cc(-c2ccccc2)n[n+](CCCC(N)=O)c1N
The Ki of the first is higher: greater than 100 µM for the first, 91 µM for the second.

First: N#CCCC[n+]1nc(-c2ccccc2)ccc1N
Second: Cc1cc(-c2ccccc2)n[n+](CCCC#N)c1N
The Ki of the first is 4.5-fold higher: 91 µM for the first, 20 µM for the second. The second binds more tightly here.

Compared with `N#CCCC[n+]1nc(-c2ccccc2)cc(-c2ccccc2)c1N`, `Cc1cc(-c2ccccc2)n[n+](CCCCCC(=O)O)c1N` is 7.2-fold lower in Ki: 91 µM for the first, 12.7 µM for the second. The second binds more tightly here.

`Cc1n[n+](CCCC(=O)O)c(N)cc1-c1ccccc1` and `Cc1cc(N)[n+](CCCC(=O)O)nc1-c1ccccc1` are within 1.5-fold of each other in Ki: 10.6 µM for the first, 10.4 µM for the second.

`Cc1cc(-c2ccccc2Cl)n[n+](CCCC(=O)O)c1N` and `Cc1cc(-c2cccc3ccccc23)n[n+](CCCC(=O)O)c1N` are within 1.5-fold of each other in Ki: 2.14 µM for the first, 2.64 µM for the second.

`Cc1ccn[n+](CCCC(=O)O)c1N` and `CC(C)Cc1ccc(N)[n+](CCCC(=O)O)n1` are within 1.5-fold of each other in Ki: 31.9 µM for the first, 22.3 µM for the second.

Compared with `NC1C(c2ccccc2)=CC(c2ccccc2)=NN1CCCC(=O)O` (configuration not stated), `NC1C=CC(c2ccccc2)=NN1CCCC(=O)O` (configuration not stated) is 82-fold lower in Ki: 100 µM for the first, 1.22 µM for the second. The second binds more tightly here.

Going from `Nc1ccc(-c2ccc([N+](=O)[O-])cc2)n[n+]1CCCC(=O)O` to `Nc1ccc(-c2ccc(Cl)cc2)n[n+]1CCCC(=O)O`, the Ki falls from 1.37 µM to 0.28 µM (4.9-fold). The second binds more tightly here.

Going from `C[N+]1(C)CCc2cc3c(cc2[C@H]1[C@@H]1OC(=O)c2c1ccc1c2OCO1)OCO3` to `Cc1cc(-c2ccccc2)n[n+](C(C)CCC(=O)O)c1N` (configuration not stated), the Ki falls from 38 µM to 9 µM (4.2-fold). The second binds more tightly here.

`CC(C)(C)C(=O)ONCCCC(=O)O` and `NC(=O)NCCCC(=O)O` are the same in Ki: 100 µM for the first, 100 µM for the second.

First: Nc1cc(-c2ccccc2)cn[n+]1CCCC(=O)O
Second: Cc1cc(-c2ccccc2)n[n+](CC(=O)O)c1N
The Ki of the first is 1.6-fold higher: 100 µM for the first, 62 µM for the second. The second binds more tightly here.

`CCCN(CCC)CCCC(=O)O` and `O=C(O)CCCC1CCNC1` (configuration not stated) cannot be ordered by Ki: greater than 100 µM for the first, greater than 100 µM for the second.

With `Nc1ccc(-c2ccc(F)cc2)n[n+]1CCCC(=O)O` the Ki was 1.27 µM.
